From ChEMBL document CHEMBL1132585, “New N-(pyridin-4-yl)-(indol-3-yl)acetamides and propanamides as antiallergic agents” (J Med Chem, 1999)
The source made the active and inactive calls. No cut-off for these calls is given here.

Assays:
Mus musculus [1] = organism: Mus musculus; assay: Percent inhibition of anti-CD3 mAb stimulated interleukin-4 release from […] by 10 uM; type: functional
Method in brief: (§1)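 D10.G4.1 Th-2 cells (4 × 10⁴/well) in medium without Rat T-STIM for 3.5 h, then exposed to drug at 10 µM for 30 min and stimulated with anti-CD3 mAb (final 1:100) for 16 h. IL-4 or IL-5 content of the supernatant is read against solvent control. Mean of three experiments, each run in duplicate.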

Mus musculus [2] = organism: Mus musculus; assay: Percent inhibition of anti-CD3 mAb stimulated interleukin-5 release from […] by 10 uM; type: functional; method in brief: as §1
Rattus norvegicus [3] = organism: Rattus norvegicus; assay: Inhibition of histamine release in rat mast cells; type: functional, cell-based
Mus musculus [4] = organism: Mus musculus; assay: Percent inhibition of anti-CD3 mAb stimulated interleukin-4 release from mice splenocytes by 10 uM compound; type: functional
Mus musculus [5] = organism: Mus musculus; assay: Compound was evaluated for IL 5 production inhibitio from mice splenocytes stimulated by anti-CD3 mAb; type: functional
Method in brief: (§2)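 Th-2 clone D10.G4.1, restimulated with conalbumin (100 µg/mL) plus mitomycin C-treated AKR/J splenocytes as antigen-presenting cells, thawed and grown 3 days with Rat T-STIM. Cells at 4 × 10⁴/well, 3.5 h without T-STIM, drug 30 min (DMSO ≤0.1%). Stimulated with anti-CD3 mAb (final 1:100) for 16 h; IL-4 or IL-5 measured in supernatant. IC50 estimated over a concentration range.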

Mus musculus [6] = organism: Mus musculus; assay: Compound was evaluated for IL 4 production inhibition from mice splenocytes stimulated by anti-CD3 mAb; type: functional; method in brief: as §2
Mus musculus [7] = organism: Mus musculus; assay: Compound was evaluated for IL 5 production inhibition from mice splenocytes stimulated by anti-CD3 mAb; type: functional; method in brief: as §2
Rattus norvegicus [8] = organism: Rattus norvegicus; assay: Inhibition of tetraethylammonium chloride(TEA)-induced acetylcholine hyperactivity in rat tracheal segments by the compound.; type: functional; settings: Trachea
Method in brief: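 Male Wistar rat tracheal rings in Krebs-Henseleit at 37 °C, 1 g preload, isotonic. Acetylcholine cumulative curves run alone, with TEA (10 mM, 30 min), and with drug (30 min before TEA) plus TEA. Percent inhibition of hyperreactivity taken from contraction at 100 µM acetylcholine, 3-5 preparations; screening at 30 µM, and IC50 by regression from 3-4 concentrations if inhibition exceeds 50%.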

Rattus norvegicus [9] = assay: Compound was evaluated in vivo for inhibition of Ovalbumin induced rhinitis in anesthetized rats after topical administration (nasal perfusion).; type: functional, organism-based
Method in brief: (§3)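 Male Brown Norway rats sensitized ip with OVA 0.5 mg/kg + Al(OH)₃ 7.5 mg/kg, used on day 20-21 under thiopental (50 mg/kg ip). Nasal cavity perfused with PBS; drug given by 30 min topical perfusion in PBS, iv 30 min or po 60 min before OVA challenge.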

Rattus norvegicus [10] = assay: Compound was evaluated in vivo for inhibition of Ovalbumin induced rhinitis in anesthetized rats 60 min after peroral administration.; type: functional; settings: po, 1 h, read-out: ID50 (the source's name); method in brief: as §3
Cavia porcellus [11] = assay: Inhibition of Late Phase Eosinophilia in Bronchoalveolar Lavage (BAL) of Guinea Pigs 4 hr after intraperitoneal administration at a dose 5 mg/kg.; type: functional; settings: ip
Method in brief: (§4)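 Male Dunkin-Hartley guinea pigs sensitized ip with OVA 20 µg + Al(OH)₃ 20 mg on two consecutive days; 14 days later mepyramine 10 mg/kg ip given before aerosol OVA challenge (5 mg/mL nebulized). Drug given ip or by oral gavage 2 h before or 4 h after challenge.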

Cavia porcellus [12] = assay: Inhibition of Late Phase Eosinophilia in Bronchoalveolar Lavage (BAL) of Guinea Pigs 2 hr after peroral administration at a dose of 30 mg/kg.; type: functional; settings: route oral; method in brief: as §4
Cavia porcellus [13] = organism: Cavia porcellus; assay: Inhibition of Carbachol-induced contraction of guinea pig trachea by the compound at a concentration of 100 uM.; type: functional
Method in brief: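 Guinea pig tracheal spirals in Tyrode solution at 37 °C, carbogen, isotonic 2 g preload. Contracted with carbachol 0.164 µM until stable; after isoprenaline relaxation and washout, carbachol re-applied and test compound added cumulatively. Relaxation calculated as a percentage at each concentration.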

Rattus norvegicus [14] = assay: Compound was evaluated in vivo for inhibition of Ovalbumin induced rhinitis in anesthetized rats 30 min after intravenous administration.; type: functional; settings: 0.5 h, read-out: ID50 (the source's name); method in brief: as §3
Cavia porcellus [15] = assay: Inhibition of Late Phase Eosinophilia in Bronchoalveolar Lavage (BAL) of Guinea Pigs 4 hr after peroral administration at a dose of 30 mg/kg.; type: functional; settings: route oral; method in brief: as §4
Cavia porcellus [16] = assay: Inhibition of Late Phase Eosinophilia in Bronchoalveolar Lavage (BAL) of Guinea Pigs 2 hr after intraperitoneal administration at a dose of 10 mg/kg.; type: functional; settings: ip; method in brief: as §4

IC50 (Rattus norvegicus [3])	Structure (SMILES)	inhibition (Mus musculus [1])	inhibition at 10 µM (Mus musculus [2])	inhibition at 10 µM (Mus musculus [4])	further results
	CC(C)c1ccc2c(c1)c(CC(=O)Nc1ccncc1)cn2Cc1ccc(F)cc1	inactive	23%		
3.9 µM	COc1ccc2c(c1)c(CCC(=O)Nc1ccncc1)cn2Cc1ccccc1	inactive			
	COc1ccc2[nH]c(C)c(CC(=O)Nc3ccncc3)c2c1	inactive			
1.46 µM	O=C(CCc1c[nH]c2ccc(Cl)cc12)Nc1ccncc1		25%	26%	
3.12 µM	CC(C)c1ccc2[nH]cc(CCC(=O)Nc3ccncc3)c2c1	inactive	28%		
	CC(C)(C)c1ccc(C(O)CCCN2CCC(C(O)(c3ccccc3)c3ccccc3)CC2)cc1 (stereo not given) [TERFENADINE]				IC50 (Mus musculus [5]): 3.96 µM; IC50 (Mus musculus [6]): 4.95 µM
0.33 µM	COc1ccc2c(CC(=O)Nc3ccncc3)cn(Cc3ccc(F)cc3)c2c1		76%	51%	IC50 (Mus musculus [7]): 2.28 µM; IC50 (Mus musculus [6]): 9.8 µM
0.23 µM	O=C(Cc1cn(Cc2ccc(F)cc2)c2ccc(Cl)cc12)Nc1ccncc1	inactive	54%		IC50 (Mus musculus [7]): 8.8 µM; IC50 (Mus musculus [6]): > 10 µM
> 10 µM	O=C(Cc1c[nH]c2ccc(F)cc12)Nc1ccncc1	inactive			
	O=C(Cc1cn(Cc2ccccc2)c2ccc(Cl)cc12)Nc1ccncc1		49%	39%	
4.5 µM	O=C(Cc1c[nH]c2ccc(Cl)cc12)Nc1ccncc1	inactive			
0.22 µM	O=C(CCc1cn(Cc2ccc(F)cc2)c2ccccc12)Nc1ccncc1		22%	2.9%	
0.38 µM	O=C(CCc1cn(Cc2ccc(F)cc2)c2ccc(F)cc12)Nc1ccncc1	inactive	37%		
0.74 µM	O=C(CCc1cn(Cc2ccccc2)c2ccc(Cl)cc12)Nc1ccncc1	inactive			
0.94 µM	O=C(Cc1cn(Cc2ccc(F)cc2)c2cc(O)ccc12)Nc1ccncc1		37%	29%	
	COc1ccc(CCN(C)CCCC(C#N)(c2ccc(OC)c(OC)c2)C(C)C)cc1OC (stereo not given) [VERAPAMIL]				IC50 (Rattus norvegicus [8]): 1.3 µM
2.8 µM	COc1ccc2c(c1)c(CC(=O)Nc1ccncc1)cn2Cc1ccccc1		38%	33%	
10.1 µM	Cc1[nH]c2ccc(F)cc2c1CC(=O)Nc1ccncc1	inactive			
0.06 µM	O=C(Cc1cn(Cc2ccccc2)c2ccc(F)cc12)Nc1ccncc1	inactive	48%		
	COc1ccc(CN(CCN(C)C)c2ccccn2)cc1 [PYRILAMINE]				IC50 (Rattus norvegicus [9]): 7.41 µM
2.21 µM	O=C(CCc1c[nH]c2ccc(F)cc12)Nc1ccncc1	inactive	25%		
0.302 µM	O=C(Cc1cn(-c2ccc(F)cc2)c2ccccc12)Nc1ccncc1		48%	31%	
6 µM	CC(C)c1ccc2c(c1)c(CCC(=O)Nc1ccncc1)cn2Cc1ccccc1	inactive	25%		

IC50 (Rattus norvegicus [3])	Structure (SMILES)	inhibition (Mus musculus [1])	inhibition at 10 µM (Mus musculus [2])	inhibition at 10 µM (Mus musculus [4])	further results
> 10 µM	COc1ccc2[nH]cc(CC(=O)Nc3ccncc3)c2c1	inactive			
2.8 µM	Cc1[nH]c2ccc(C(C)C)cc2c1CC(=O)Nc1ccncc1	inactive			
	c1ccc(CN(CC2=NCCN2)c2ccccc2)cc1 [ANTAZOLINE]				IC50 (Rattus norvegicus [9]): 1.26 µM
1.3 µM	O=C(CCc1cn(Cc2ccc(F)cc2)c2ccc(Cl)cc12)Nc1ccncc1	inactive	41%		
6.5 µM	COc1ccc(CCN2CCC(Nc3nc4ccccc4n3Cc3ccc(F)cc3)CC2)cc1 [ASTEMIZOLE]		74%	66%	IC50 (Mus musculus [7]): 3.3 µM; IC50 (Mus musculus [6]): 8 µM
	Cc1c(CC(=O)Nc2ccncc2)c2cc(Cl)ccc2n1Cc1ccc(F)cc1		26%	28%	
7.54 µM	Cc1c(CC(=O)Nc2ccncc2)c2cc(C(C)C)ccc2n1Cc1ccccc1	inactive	34%		
0.48 µM	Cc1c(CC(=O)Nc2ccncc2)c2cc(F)ccc2n1Cc1ccccc1	inactive	41%		
5 µM	COc1ccc2c(c1)c(CC(=O)Nc1ccncc1)c(C)n2Cc1ccc(F)cc1	inactive	22%		
	O=C(Cc1cn(-c2ccc(F)cc2)c2ccc(F)cc12)Nc1ccncc1		71%	51%	IC50 (Mus musculus [7]): 4.56 µM; IC50 (Mus musculus [6]): 9.7 µM
	COc1ccc2[nH]cc(CCC(=O)Nc3ccncc3)c2c1	inactive	26%		
0.42 µM	O=C(CCc1cn(Cc2ccccc2)c2ccc(F)cc12)Nc1ccncc1		42%	27%	
	COc1ccc2c(c1)c(CCC(=O)Nc1ccncc1)cn2Cc1ccc(F)cc1	inactive			
	O=C(Cc1cn(Cc2ccc(F)cc2)c2ccc(F)cc12)Nc1ccncc1	inactive	43%		
> 10 µM	Cc1[nH]c2ccc(Cl)cc2c1CC(=O)Nc1ccncc1	inactive			
4.92 µM	CC(C)c1ccc2[nH]cc(CC(=O)Nc3ccncc3)c2c1		29%	33%	
6.9 µM	Cc1c(CC(=O)Nc2ccncc2)c2cc(C(C)C)ccc2n1Cc1ccc(F)cc1	inactive			
5.34 µM	CC(C)c1ccc2c(c1)c(CCC(=O)Nc1ccncc1)cn2Cc1ccc(F)cc1	inactive			
	C[C@@H]1C[C@H]2[C@@H]3CCC4=CC(=O)C=C[C@]4(C)[C@@]3(F)[C@@H](O)C[C@]2(C)[C@@]1(O)C(=O)CO [DEXAMETHASONE]				IC50 (Mus musculus [5]): 0.0035 µM; IC50 (Mus musculus [6]): 0.0047 µM
0.51 µM	O=C(CCCc1cn(Cc2ccc(F)cc2)c2ccccc12)Nc1ccncc1		42%	31%	
0.016 µM	O=C(Cc1cn(Cc2ccc(F)cc2)c2ccccc12)Nc1ccncc1		100%	63%	IC50 (Mus musculus [7]): 1.5 µM; ED50 (Rattus norvegicus [10]): 0.46 mg/kg; inhibition in vivo at 5 mg/kg (Cavia porcellus [11]): 41%; inhibition in vivo at 30 mg/kg (Cavia porcellus [12]): 35%; inhibition at 100 µM (Cavia porcellus [13]): 36%; IC50 (Mus musculus [6]): 8 µM; ED50 (Rattus norvegicus [14]): 0.005 mg/kg; inhibition in vivo at 30 mg/kg (Cavia porcellus [15]): 28%; IC50 (Rattus norvegicus [8]): 0.021 µM; IC50 (Rattus norvegicus [9]): 0.25 µM; inhibition in vivo at 10 mg/kg (Cavia porcellus [16]): 59%
	COc1ccc2c(c1)c(CC(=O)Nc1ccncc1)cn2-c1ccc(F)cc1		22%	24%	
0.4 µM	Cc1c(CC(=O)Nc2ccncc2)c2cc(F)ccc2n1Cc1ccc(F)cc1		61%	49%	IC50 (Mus musculus [7]): 7.87 µM; IC50 (Mus musculus [6]): 10.2 µM
